# Measured values as given in ChEMBL document CHEMBL2034880, “Synthesis and biological evaluation of pyrimidine-based dual inhibitors of human epidermal growth factor receptor 1 (HER-1) and HER-2 tyrosine kinases” (J Med Chem, 2012).
# How the values were obtained:
# SK-BR-3 = assay: Cytotoxicity against human SKBR3 cells overexpressing HER-2 gene after 72 hrs by SRB assay; type: functional, cell-based; settings: SK-BR-3, 72 h
# Summary of the method: (§1)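 A431 and SK-Br3 cells grown in DMEM (4.5 g/L glucose, 1.5 g/L sodium bicarbonate) with 10% FBS at 37 °C, humidified 5% CO2. Proliferation/growth inhibition IC50 values are means of three independent experiments, each run in duplicate.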
# A-431 = assay: Cytotoxicity against human A431 cells overexpressing HER-1 gene after 72 hrs by SRB assay; type: functional, cell-based; settings: A-431, 72 h; summary of the method: as §1
# [1] = AUC (0 to last) in ICR mouse at 10 mg/kg, po; type: ADME, organism-based; set-up: time 0 - last, dose 10 mg/kg, route oral; settings: plasma
# Summary of the method: (§2)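 Male ICR mice (27 5 g) and male Sprague-Dawley rats (250 10 g), n = 3 per route. Single oral gavage dose (mice 10 mg/kg, rats 5 mg/kg) and tail-vein iv dose (mice 2 mg/kg, rats 1 mg/kg). Compound given as HCl salt in 30% PEG400 and 5% ethanol in distilled water. Jugular blood drawn at set times over at least 24 h into heparin. Plasma level measured by LC/MS/MS after acetonitrile protein precipitation.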
# [2] = Cmax in ICR mouse at 10 mg/kg, po; type: ADME, organism-based; set-up: dose 10 mg/kg, route oral; settings: in vivo; summary of the method: as §2
# [3] = Half life in ICR mouse at 10 mg/kg, po; type: ADME, organism-based; set-up: dose 10 mg/kg, route oral; settings: in vivo; summary of the method: as §2
# [4] = Oral bioavailability in ICR mouse at 10 mg/kg; type: ADME, organism-based; settings: in vivo; summary of the method: as §2
# [5] = AUC (0 to last) in Sprague-Dawley rat at 5 mg/kg, po; type: ADME, organism-based; set-up: dose 5 mg/kg, route oral, time 0 - last; settings: plasma; summary of the method: as §2
# [6] = Cmax in Sprague-Dawley rat at 5 mg/kg, po; type: ADME, organism-based; set-up: dose 5 mg/kg, route oral; settings: in vivo; summary of the method: as §2
# [7] = Half life in Sprague-Dawley rat at 5 mg/kg, po; type: ADME, organism-based; set-up: dose 5 mg/kg, route oral; settings: in vivo; summary of the method: as §2
# [8] = Oral bioavailability in Sprague-Dawley rat at 5 mg/kg; type: ADME, organism-based; settings: in vivo; summary of the method: as §2
# [9] = Half life in human liver microsomes at 5 uM
# [10] = Half life in rat liver microsomes at 5 uM
# [11] = Half life in dog liver microsomes at 5 uM
# [12] = Half life in mouse liver microsomes at 5 uM
# [13] = biological target: Tyrosine-protein kinase ABL1 (Homo sapiens, UniProt P00519); assay: Inhibition of Abl at 3 uM
# [14] = biological target: Aurora kinase A (Homo sapiens) (UniProt O14965); assay: Inhibition of Aurora A at 3 uM
# [15] = biological target: Tyrosine-protein kinase Blk (Homo sapiens) (UniProt P51451); assay: Inhibition of Blk at 3 uM
# Sequence of Tyrosine-protein kinase Blk (Homo sapiens) (P51451 2-505 limits assumed): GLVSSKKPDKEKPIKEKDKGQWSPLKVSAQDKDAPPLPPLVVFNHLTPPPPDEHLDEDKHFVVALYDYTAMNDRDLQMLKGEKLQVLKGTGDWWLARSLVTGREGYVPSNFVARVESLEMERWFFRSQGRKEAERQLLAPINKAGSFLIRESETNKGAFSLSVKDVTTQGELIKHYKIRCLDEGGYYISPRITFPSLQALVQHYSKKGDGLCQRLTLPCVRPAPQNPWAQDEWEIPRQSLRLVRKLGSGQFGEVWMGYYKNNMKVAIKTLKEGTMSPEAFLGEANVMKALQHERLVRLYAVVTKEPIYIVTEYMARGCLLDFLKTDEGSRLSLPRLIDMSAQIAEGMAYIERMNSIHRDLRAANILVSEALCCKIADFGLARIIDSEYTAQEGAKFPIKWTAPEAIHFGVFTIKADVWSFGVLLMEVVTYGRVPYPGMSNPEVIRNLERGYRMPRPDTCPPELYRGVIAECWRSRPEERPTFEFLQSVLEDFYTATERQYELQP
# [16] = biological target: Vascular endothelial growth factor receptor 1 (Homo sapiens, UniProt P17948); assay: Inhibition of Flt1 at 3 uM
# [17] = biological target: Hepatocyte growth factor receptor (Homo sapiens, UniProt P08581); assay: Inhibition of MET at 3 uM
# Sequence of Hepatocyte growth factor receptor (P08581 whole entry): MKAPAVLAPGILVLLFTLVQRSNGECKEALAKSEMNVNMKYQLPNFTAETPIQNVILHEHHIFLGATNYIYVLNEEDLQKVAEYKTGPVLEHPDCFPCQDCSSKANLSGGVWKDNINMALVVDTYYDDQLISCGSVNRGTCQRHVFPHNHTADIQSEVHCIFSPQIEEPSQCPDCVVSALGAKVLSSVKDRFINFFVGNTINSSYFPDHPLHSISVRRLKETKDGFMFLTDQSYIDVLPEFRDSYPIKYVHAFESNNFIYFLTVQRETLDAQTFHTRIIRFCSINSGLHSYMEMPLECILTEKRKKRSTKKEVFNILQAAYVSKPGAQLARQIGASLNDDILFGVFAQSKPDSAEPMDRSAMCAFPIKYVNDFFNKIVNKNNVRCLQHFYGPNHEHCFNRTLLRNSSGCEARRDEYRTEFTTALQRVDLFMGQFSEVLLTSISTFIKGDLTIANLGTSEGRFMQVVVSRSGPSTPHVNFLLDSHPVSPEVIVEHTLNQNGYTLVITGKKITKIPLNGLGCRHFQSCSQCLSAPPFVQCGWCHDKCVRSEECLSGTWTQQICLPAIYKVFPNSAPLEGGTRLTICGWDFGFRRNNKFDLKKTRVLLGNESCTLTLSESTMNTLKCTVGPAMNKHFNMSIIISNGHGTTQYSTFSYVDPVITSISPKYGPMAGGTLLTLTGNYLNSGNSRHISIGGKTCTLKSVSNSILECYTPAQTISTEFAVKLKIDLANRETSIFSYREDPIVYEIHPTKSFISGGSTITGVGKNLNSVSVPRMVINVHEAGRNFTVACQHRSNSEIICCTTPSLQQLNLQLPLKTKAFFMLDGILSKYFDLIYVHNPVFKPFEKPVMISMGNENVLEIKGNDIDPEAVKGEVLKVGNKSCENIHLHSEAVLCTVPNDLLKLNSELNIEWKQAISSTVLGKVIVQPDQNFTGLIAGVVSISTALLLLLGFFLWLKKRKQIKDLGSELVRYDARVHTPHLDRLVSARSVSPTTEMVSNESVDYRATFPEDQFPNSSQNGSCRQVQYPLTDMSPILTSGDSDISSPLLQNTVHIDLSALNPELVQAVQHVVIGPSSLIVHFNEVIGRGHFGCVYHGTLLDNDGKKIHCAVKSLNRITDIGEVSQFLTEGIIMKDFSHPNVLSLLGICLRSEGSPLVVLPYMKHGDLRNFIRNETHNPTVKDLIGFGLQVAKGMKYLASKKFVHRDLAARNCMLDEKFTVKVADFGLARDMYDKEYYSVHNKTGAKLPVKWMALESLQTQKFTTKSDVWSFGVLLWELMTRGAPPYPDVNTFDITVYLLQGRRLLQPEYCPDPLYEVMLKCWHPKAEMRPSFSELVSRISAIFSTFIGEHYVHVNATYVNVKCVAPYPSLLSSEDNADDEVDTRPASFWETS
# [18] = biological target: Tyrosine-protein kinase SYK (Homo sapiens, UniProt P43405); assay: Inhibition of Syk at 3 uM
# [19] = biological target: 5'-AMP-activated protein kinase catalytic subunit alpha-1 (Homo sapiens, UniProt Q13131); settings: 3 uM
# [20] = biological target: Cyclin-dependent kinase 1/cyclin B1 (Homo sapiens) (UniProt P06493+P14635); settings: 3 uM
# [21] = biological target: Mast/stem cell growth factor receptor Kit (Homo sapiens, UniProt P10721); settings: 3 uM
# Focal adhesion kinase 1 = Focal adhesion kinase 1 (Homo sapiens, UniProt Q05397); settings: 3 uM
# [22] = biological target: Fibroblast growth factor receptor 1 (Homo sapiens, UniProt P11362); settings: 3 uM
# [23] = biological target: Receptor-type tyrosine-protein kinase FLT3 (Homo sapiens) (UniProt P36888); settings: 3 uM
# [24] = biological target: Insulin-like growth factor 1 receptor (Homo sapiens, UniProt P08069); settings: 3 uM
# Insulin receptor = Insulin receptor (Homo sapiens, UniProt P06213); settings: 3 uM
# [25] = biological target: Tyrosine-protein kinase JAK2 (Homo sapiens, UniProt O60674); settings: 3 uM
# Sequence of Tyrosine-protein kinase JAK2 (O60674 whole entry): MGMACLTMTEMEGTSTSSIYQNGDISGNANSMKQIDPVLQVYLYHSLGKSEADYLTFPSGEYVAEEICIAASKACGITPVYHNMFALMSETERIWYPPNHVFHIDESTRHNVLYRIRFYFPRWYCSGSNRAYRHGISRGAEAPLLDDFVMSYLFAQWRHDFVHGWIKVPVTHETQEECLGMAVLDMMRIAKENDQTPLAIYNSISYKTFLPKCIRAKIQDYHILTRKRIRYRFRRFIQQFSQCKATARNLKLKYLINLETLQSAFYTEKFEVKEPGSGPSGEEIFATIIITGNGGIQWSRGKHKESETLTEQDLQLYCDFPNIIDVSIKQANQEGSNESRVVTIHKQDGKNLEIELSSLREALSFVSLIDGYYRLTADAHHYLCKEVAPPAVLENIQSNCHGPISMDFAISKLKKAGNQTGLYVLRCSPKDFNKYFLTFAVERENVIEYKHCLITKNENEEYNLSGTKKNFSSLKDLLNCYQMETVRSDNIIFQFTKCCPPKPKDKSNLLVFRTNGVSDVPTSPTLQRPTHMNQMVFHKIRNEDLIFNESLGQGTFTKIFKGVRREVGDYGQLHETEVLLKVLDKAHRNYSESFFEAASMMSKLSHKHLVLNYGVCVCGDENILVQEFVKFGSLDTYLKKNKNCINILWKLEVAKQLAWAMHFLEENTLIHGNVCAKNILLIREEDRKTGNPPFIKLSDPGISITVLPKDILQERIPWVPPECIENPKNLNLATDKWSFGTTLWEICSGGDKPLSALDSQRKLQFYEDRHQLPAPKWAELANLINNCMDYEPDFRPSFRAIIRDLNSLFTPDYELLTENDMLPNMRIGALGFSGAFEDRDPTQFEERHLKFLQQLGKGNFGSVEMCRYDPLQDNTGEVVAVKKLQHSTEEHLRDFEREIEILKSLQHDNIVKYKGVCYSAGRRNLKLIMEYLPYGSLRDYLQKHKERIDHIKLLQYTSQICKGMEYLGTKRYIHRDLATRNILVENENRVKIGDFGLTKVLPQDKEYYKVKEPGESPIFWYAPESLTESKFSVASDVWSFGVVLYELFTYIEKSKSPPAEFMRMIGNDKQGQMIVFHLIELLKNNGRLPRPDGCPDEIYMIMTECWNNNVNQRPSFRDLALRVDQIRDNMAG
# [26] = biological target: Serine/threonine-protein kinase STK11 (Homo sapiens) (UniProt Q15831); settings: 3 uM
# [27] = biological target: Dual specificity mitogen-activated protein kinase kinase 1 (Homo sapiens, UniProt Q02750); settings: 3 uM
# Sequence of Dual specificity mitogen-activated protein kinase kinase 1 (Q02750 whole entry): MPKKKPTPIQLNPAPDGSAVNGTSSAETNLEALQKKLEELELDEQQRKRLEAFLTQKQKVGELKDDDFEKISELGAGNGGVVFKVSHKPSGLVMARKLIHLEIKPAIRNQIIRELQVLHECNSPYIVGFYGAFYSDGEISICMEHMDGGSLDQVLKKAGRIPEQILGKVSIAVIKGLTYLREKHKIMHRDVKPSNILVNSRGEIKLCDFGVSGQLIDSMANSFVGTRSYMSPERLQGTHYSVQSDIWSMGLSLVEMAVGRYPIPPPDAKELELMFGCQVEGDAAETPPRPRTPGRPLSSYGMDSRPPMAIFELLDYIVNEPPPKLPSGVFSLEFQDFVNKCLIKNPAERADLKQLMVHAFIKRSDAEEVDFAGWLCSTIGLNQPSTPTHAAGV
# [28] = biological target: Platelet-derived growth factor receptor alpha (Homo sapiens, UniProt P16234); settings: 3 uM
# [29] = biological target: Platelet-derived growth factor receptor beta (Homo sapiens, UniProt P09619); settings: 3 uM
# [30] = biological target: Serine/threonine-protein kinase pim-1 (Homo sapiens, UniProt P11309); settings: 3 uM
# Sequence of Serine/threonine-protein kinase pim-1 (P11309 whole entry, looked up): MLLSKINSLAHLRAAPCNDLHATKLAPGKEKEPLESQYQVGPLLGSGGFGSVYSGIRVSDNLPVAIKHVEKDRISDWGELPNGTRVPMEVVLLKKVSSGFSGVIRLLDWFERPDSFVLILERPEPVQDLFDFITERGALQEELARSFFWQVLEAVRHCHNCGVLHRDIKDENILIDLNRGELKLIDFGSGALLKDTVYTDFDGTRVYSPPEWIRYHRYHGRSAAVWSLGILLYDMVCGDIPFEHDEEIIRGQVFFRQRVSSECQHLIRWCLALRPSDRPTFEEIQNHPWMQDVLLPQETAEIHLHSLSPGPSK
# [31] = biological target: T1, Receptor tyrosine-protein kinase erbB-2 (Homo sapiens, UniProt P04626); settings: SK-BR-3, 1 uM
# T1 sequence (P04626 whole entry): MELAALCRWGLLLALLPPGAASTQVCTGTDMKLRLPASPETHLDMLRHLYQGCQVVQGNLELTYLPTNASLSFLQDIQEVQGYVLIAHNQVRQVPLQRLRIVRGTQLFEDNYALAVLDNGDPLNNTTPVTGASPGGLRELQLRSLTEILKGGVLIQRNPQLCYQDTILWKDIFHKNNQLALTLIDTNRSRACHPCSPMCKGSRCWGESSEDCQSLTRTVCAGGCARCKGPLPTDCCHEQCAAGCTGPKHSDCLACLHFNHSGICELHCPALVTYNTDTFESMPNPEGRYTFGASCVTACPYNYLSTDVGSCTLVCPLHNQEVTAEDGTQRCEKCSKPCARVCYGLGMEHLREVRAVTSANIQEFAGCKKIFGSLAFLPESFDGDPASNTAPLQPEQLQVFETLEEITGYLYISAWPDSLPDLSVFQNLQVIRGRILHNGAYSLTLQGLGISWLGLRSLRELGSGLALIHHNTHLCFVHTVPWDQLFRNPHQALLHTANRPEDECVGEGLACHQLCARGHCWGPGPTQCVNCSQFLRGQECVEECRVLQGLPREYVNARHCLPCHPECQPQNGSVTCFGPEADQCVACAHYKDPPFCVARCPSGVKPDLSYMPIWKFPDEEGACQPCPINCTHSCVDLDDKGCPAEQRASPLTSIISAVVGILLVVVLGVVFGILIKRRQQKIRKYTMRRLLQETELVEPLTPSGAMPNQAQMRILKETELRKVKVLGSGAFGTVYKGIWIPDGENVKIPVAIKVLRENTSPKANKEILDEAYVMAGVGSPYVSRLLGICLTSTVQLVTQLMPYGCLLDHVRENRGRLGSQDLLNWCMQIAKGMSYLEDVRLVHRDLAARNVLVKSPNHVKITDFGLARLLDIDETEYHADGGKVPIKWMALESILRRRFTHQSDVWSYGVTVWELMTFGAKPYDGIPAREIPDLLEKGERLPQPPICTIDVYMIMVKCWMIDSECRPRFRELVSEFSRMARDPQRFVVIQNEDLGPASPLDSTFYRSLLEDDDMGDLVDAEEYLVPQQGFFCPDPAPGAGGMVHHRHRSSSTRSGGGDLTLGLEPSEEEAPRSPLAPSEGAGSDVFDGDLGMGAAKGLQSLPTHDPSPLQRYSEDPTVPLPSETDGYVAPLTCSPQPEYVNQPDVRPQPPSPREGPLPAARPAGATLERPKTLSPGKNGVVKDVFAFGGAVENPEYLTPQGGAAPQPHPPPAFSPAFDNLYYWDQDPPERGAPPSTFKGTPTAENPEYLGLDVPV
# [32] = biological target: T1, Receptor tyrosine-protein kinase erbB-2; settings: SK-BR-3, 1 uM; remark: listed apart in the source
structure (smiles),measurement,setting,value
C=CC(=O)NCc1coc(-c2c(N)ncnc2Nc2ccc(Oc3ccc(C)nc3)c(Cl)c2)n1,IC50,SK-BR-3,6.1 nM
same,IC50,A-431,68 nM
C=CC(=O)NCc1coc(-c2c(N)ncnc2Nc2ccc(OCc3ccccn3)c(Cl)c2)n1.Cl,AUC(0-t),[1],455 ng·h/mL
same,Cmax,[2],282 ng/mL
same,half-life,[3],1660 min
same,bioavailability,[4],21.6%
same,AUC(0-t),[5],440 ng·h/mL
same,Cmax,[6],189 ng/mL
same,half-life,[7],194 min
same,bioavailability,[8],21.9%
C=CC(=O)NCc1coc(-c2c(N)ncnc2Nc2ccc(Oc3cccc(Cl)c3Cl)c(Cl)c2)n1,IC50,SK-BR-3,18.2 nM
same,IC50,A-431,113 nM
C=CC(=O)NCc1coc(-c2c(N)ncnc2Nc2ccc(F)c(Cl)c2)n1,half-life at 5 µM,[9]; liver microsomes,16 min
same,half-life at 5 µM,[10]; liver microsomes,24 min
same,half-life at 5 µM,[11]; liver microsomes,9 min
same,IC50,SK-BR-3,34.1 nM
same,half-life at 5 µM,[12]; liver microsomes,9 min
same,IC50,A-431,52 nM
C=CC(=O)NCc1coc(-c2c(N)ncnc2Nc2ccc(Oc3cccnc3)c(Cl)c2)n1,half-life at 5 µM,[9]; liver microsomes,15 min
same,half-life at 5 µM,[10]; liver microsomes,9 min
same,half-life at 5 µM,[11]; liver microsomes,39 min
same,IC50,SK-BR-3,2.4 nM
same,half-life at 5 µM,[12]; liver microsomes,18 min
same,IC50,A-431,68 nM
C=CC(=O)NCCNC(=O)c1c(N)ncnc1Nc1ccc(OCc2ccccn2)c(Cl)c1,IC50,SK-BR-3,> 1000 nM
same,IC50,A-431,> 1000 nM
C=CC(=O)NCc1coc(-c2c(N)ncnc2Nc2ccc(Oc3cc(Cl)ccc3Cl)c(Cl)c2)n1,half-life at 5 µM,[9]; liver microsomes,96 min
same,half-life at 5 µM,[10]; liver microsomes,51 min
same,half-life at 5 µM,[11]; liver microsomes,> 100 min
same,IC50,SK-BR-3,1.9 nM
same,half-life at 5 µM,[12]; liver microsomes,57 min
same,IC50,A-431,184 nM
C=CC(=O)NCc1coc(-c2c(N)ncnc2Nc2ccc(Cl)c(Cl)c2F)n1,half-life at 5 µM,[9]; liver microsomes,> 100 min
same,half-life at 5 µM,[10]; liver microsomes,> 100 min
same,half-life at 5 µM,[11]; liver microsomes,> 100 min
same,IC50,SK-BR-3,92.6 nM
same,half-life at 5 µM,[12]; liver microsomes,74 min
same,IC50,A-431,282 nM
C=CC(=O)NCc1coc(-c2c(N)ncnc2Nc2ccc(Oc3cc(C(F)(F)F)nn3C)c(Cl)c2)n1,half-life at 5 µM,[9]; microsomes,> 100 min
same,half-life at 5 µM,[10]; microsomes,> 100 min
same,half-life at 5 µM,[11]; microsomes,> 100 min
same,IC50,SK-BR-3,3.3 nM
same,half-life at 5 µM,[12]; microsomes,> 100 min
same,IC50,A-431,65 nM
C=CC(=O)NCc1coc(-c2c(N)ncnc2Nc2ccc(Oc3ccnn3C)c(Cl)c2)n1,half-life at 5 µM,[9]; microsomes,> 100 min
same,half-life at 5 µM,[10]; microsomes,25 min
same,half-life at 5 µM,[11]; microsomes,51 min
same,IC50,SK-BR-3,4 nM
same,half-life at 5 µM,[12]; microsomes,39 min
same,IC50,A-431,66 nM
C=CC(=O)NCc1coc(-c2c(N)ncnc2Nc2ccc(Oc3ccccn3)c(Cl)c2)n1,half-life at 5 µM,[9]; liver microsomes,39 min
same,half-life at 5 µM,[10]; liver microsomes,16 min
same,half-life at 5 µM,[11]; liver microsomes,24 min
same,IC50,SK-BR-3,1.7 nM
same,half-life at 5 µM,[12]; liver microsomes,15 min
same,IC50,A-431,36 nM
C=CC(=O)NCc1coc(-c2c(N)ncnc2Nc2ccc(OCc3cccc(F)c3)c(Cl)c2)n1,half-life at 5 µM,[9]; liver microsomes,45 min
same,half-life at 5 µM,[10]; liver microsomes,29 min
same,half-life at 5 µM,[11]; liver microsomes,> 100 min
same,IC50,SK-BR-3,3.9 nM
same,IC50,A-431,59 nM
C=CC(=O)NCc1coc(-c2c(N)ncnc2Nc2ccc(Oc3ccccc3F)c(Cl)c2)n1,IC50,SK-BR-3,4.7 nM
same,IC50,A-431,29 nM
C=CC(=O)NCc1cc(-c2cncnc2Nc2ccc(OCc3ccccn3)c(Cl)c2)on1,IC50,SK-BR-3,122 nM
same,IC50,A-431,2.2 nM
C=CC(=O)NCc1coc(-c2c(N)ncnc2Nc2ccc(Oc3ccc(F)cc3)c(Cl)c2)n1,half-life at 5 µM,[9]; liver microsomes,> 100 min
same,half-life at 5 µM,[10]; liver microsomes,66 min
same,half-life at 5 µM,[11]; liver microsomes,> 100 min
same,IC50,SK-BR-3,6 nM
same,half-life at 5 µM,[12]; liver microsomes,> 100 min
same,IC50,A-431,39 nM
C=CC(=O)NCc1coc(-c2c(N)ncnc2Nc2ccc(Oc3cccc(F)c3)c(Cl)c2)n1,half-life at 5 µM,[9]; liver microsomes,> 100 min
same,half-life at 5 µM,[10]; liver microsomes,54 min
same,half-life at 5 µM,[11]; liver microsomes,> 100 min
same,IC50,SK-BR-3,0.5 nM
same,half-life at 5 µM,[12]; liver microsomes,> 100 min
same,IC50,A-431,75 nM
C=CC(=O)NCc1coc(-c2c(N)ncnc2Nc2ccc(Oc3ccccc3)c(Cl)c2)n1,half-life at 5 µM,[9]; liver microsomes,> 100 min
same,half-life at 5 µM,[10]; liver microsomes,59 min
same,half-life at 5 µM,[11]; liver microsomes,> 100 min
same,IC50,SK-BR-3,3.1 nM
same,half-life at 5 µM,[12]; liver microsomes,48 min
same,IC50,A-431,60 nM
C=CC(=O)NCc1coc(-c2c(N)ncnc2Nc2ccc(OCc3ccccn3)c(Cl)c2)n1,inhibition,[13],15%
same,inhibition,[14],42%
same,inhibition,[15],77%
same,inhibition,[16],15%
same,inhibition,[17],13%
same,inhibition,[18],15%
same,inhibition,[19],0%
same,inhibition,[20],0%
same,inhibition,[21],0%
same,inhibition,Focal adhesion kinase 1,0%
same,inhibition,[22],0%
same,inhibition,[23],0%
same,inhibition,[24],0%
same,inhibition,Insulin receptor,0%
same,inhibition,[25],0%
same,inhibition,[26],0%
same,inhibition,[27],14%
same,inhibition,[28],0%
same,inhibition,[29],0%
same,inhibition,[30],2%
same,inhibition,[31],87.5%
same,inhibition,[32],68.2%
C=CC(=O)NCc1coc(-c2c(N)ncnc2Nc2ccc(Oc3ccc(Cl)cc3Cl)c(Cl)c2)n1,IC50,SK-BR-3,6.5 nM
same,IC50,A-431,105 nM
C=CC(=O)Nc1cccc(-c2cncnc2Nc2ccc(OCc3ccccn3)c(Cl)c2)c1,IC50,SK-BR-3,6.1 nM
same,IC50,A-431,593 nM
C=CC(=O)NCC#Cc1cncnc1Nc1ccc(OCc2ccccn2)c(Cl)c1,IC50,SK-BR-3,> 1000 nM
same,IC50,A-431,> 1000 nM
C=CC(=O)NCc1coc(-c2c(N)ncnc2Nc2ccc(Oc3ccc(C)nc3)c(C)c2)n1,half-life at 5 µM,[9]; microsomes,39 min
same,half-life at 5 µM,[10]; microsomes,17 min
same,half-life at 5 µM,[11]; microsomes,41 min
same,IC50,SK-BR-3,1.1 nM
same,half-life at 5 µM,[12]; microsomes,43 min
same,IC50,A-431,64 nM
C=CC(=O)NCc1coc(-c2cncnc2Nc2ccc(OCc3ccccn3)c(Cl)c2)n1,IC50,SK-BR-3,9.7 nM
same,IC50,A-431,105 nM
C=CC(=O)NCc1coc(-c2c(N)ncnc2Nc2ccc(OCc3ccccn3)c(F)c2)n1,half-life at 5 µM,[9]; liver microsomes,27 min
same,half-life at 5 µM,[10]; liver microsomes,16 min
same,half-life at 5 µM,[11]; liver microsomes,44 min
same,IC50,SK-BR-3,6.1 nM
same,half-life at 5 µM,[12]; liver microsomes,9 min
same,IC50,A-431,63 nM
